Experiments:
[1] = biological target: Sodium-dependent dopamine transporter (Rattus norvegicus, UniProt P23977); assay: Displacement of [125I]RTI55 from DAT in Sprague-dawley rat striatum by liquid scintillation spectrophotometry
Method in brief: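 Membranes from tissue homogenized in 10 vol of 0.32 M sucrose/10 mM sodium phosphate buffer, pH 7.4, and spun three times at 48,000g for 10 min. Cold-Tris filtration used BSA-presoaked GF/B filters, with WF-23 defining non-specific binding.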

Transporter = Transporter (Rattus norvegicus, UniProt Q63380); assay: Displacement of [3H]nisoxetine from Sprague-dawley rat NET by liquid scintillation spectrophotometry
Transporter, sequence (Q63380 whole entry): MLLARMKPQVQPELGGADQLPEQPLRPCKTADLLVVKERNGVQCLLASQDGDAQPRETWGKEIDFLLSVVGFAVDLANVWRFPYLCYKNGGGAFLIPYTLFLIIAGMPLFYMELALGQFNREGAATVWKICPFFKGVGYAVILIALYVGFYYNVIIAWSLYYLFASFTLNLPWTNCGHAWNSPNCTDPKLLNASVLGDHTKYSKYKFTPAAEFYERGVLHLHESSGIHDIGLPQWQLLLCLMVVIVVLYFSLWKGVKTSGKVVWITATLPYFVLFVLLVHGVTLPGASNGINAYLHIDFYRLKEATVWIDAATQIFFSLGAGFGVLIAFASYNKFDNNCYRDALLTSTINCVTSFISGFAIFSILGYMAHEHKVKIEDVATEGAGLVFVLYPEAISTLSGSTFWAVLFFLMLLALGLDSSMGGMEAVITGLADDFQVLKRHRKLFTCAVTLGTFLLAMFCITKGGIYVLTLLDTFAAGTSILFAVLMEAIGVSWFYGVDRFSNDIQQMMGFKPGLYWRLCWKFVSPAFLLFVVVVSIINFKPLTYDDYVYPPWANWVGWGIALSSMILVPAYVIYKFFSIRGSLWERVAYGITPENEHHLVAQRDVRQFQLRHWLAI

[2] = biological target: Sodium-dependent serotonin transporter (Rattus norvegicus, UniProt P31652); assay: Displacement of [3H]citalopram from SERT in Sprague-dawley rat frontal cortex by liquid scintillation spectrophotometry; assay type: tissue-based
Sodium-dependent serotonin transporter, sequence (P31652 whole entry): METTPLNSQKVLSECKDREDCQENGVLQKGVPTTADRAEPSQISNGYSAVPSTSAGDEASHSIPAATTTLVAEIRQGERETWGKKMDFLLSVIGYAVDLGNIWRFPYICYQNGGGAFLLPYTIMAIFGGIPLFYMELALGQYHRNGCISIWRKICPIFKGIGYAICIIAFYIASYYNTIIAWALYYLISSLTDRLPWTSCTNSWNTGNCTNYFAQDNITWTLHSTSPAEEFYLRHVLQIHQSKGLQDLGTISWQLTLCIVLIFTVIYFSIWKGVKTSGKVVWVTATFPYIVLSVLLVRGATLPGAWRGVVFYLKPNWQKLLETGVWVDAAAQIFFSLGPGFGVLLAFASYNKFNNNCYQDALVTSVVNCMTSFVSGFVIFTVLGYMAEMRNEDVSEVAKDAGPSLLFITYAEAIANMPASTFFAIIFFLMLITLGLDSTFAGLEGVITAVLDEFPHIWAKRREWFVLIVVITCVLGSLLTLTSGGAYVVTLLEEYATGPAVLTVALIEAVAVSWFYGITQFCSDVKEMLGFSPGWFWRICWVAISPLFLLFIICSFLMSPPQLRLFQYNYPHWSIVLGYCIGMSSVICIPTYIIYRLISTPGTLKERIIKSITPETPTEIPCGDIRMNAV

Sodium-dependent dopamine transporter, sequence (P23977 whole entry): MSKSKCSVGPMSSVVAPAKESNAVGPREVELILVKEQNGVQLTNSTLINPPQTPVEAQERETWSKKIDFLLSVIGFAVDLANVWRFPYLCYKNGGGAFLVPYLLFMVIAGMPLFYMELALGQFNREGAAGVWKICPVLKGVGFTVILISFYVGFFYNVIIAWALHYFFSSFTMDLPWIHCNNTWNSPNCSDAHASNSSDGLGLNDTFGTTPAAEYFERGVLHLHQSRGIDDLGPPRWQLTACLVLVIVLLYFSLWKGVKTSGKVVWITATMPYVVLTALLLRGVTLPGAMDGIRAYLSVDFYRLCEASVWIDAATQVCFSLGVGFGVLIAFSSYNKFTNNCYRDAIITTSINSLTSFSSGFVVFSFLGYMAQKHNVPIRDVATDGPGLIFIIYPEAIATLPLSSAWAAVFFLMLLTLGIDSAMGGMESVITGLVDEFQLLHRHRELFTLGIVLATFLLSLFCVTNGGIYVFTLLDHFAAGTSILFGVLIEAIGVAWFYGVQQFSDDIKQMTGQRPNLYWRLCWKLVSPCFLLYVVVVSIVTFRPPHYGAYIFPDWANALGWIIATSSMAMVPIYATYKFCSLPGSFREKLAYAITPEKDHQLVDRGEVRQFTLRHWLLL

| Structure (SMILES) | IC50 [1] [nM] | Ki (Transporter) [nM] | Ki [2] [nM] |
| --- | --- | --- | --- |
| CNCC[C@H](c1ccc(Cl)c(Cl)c1)c1cccc2[nH]ccc12 | 7.21 | 95 | 1.68 |
| CNCCC[C@@H](c1ccc(Cl)c(Cl)c1)c1cccc2ccccc12 | 209 | > 10000 | 49.9 |
| CNCC[C@H](c1ccc(Cl)c(Cl)c1)c1cccc2ccccc12 | 9.7 | 1640 | 5.3 |
| CNCCC[C@@H](c1ccc(Cl)c(Cl)c1)c1cccc2[nH]ccc12 | 14.3 | 360 | 2.72 |
| CNCCC[C@H](c1cccs1)c1cccc2[nH]ccc12 | 318 | 9 | 72.9 |
| CNCC[C@@H](c1ccc(Cl)c(Cl)c1)c1cccc2ccccc12 | 35.8 | 1630 | 86 |
| CNCCC[C@H](c1ccc(Cl)c(Cl)c1)c1cccc2ccccc12 | 61.2 | 2480 | 4.1 |
| CNCC[C@@H](c1ccc(Cl)c(Cl)c1)c1cccc2[nH]ccc12 | 14.9 | 35.4 | 3.63 |
| CNCCC[C@@H](c1cccs1)c1cccc2[nH]ccc12 | 957 | 79.7 | 271 |
| CNCCC[C@H](c1ccc(Cl)c(Cl)c1)c1cccc2[nH]ccc12 | 3.8 | 4840 | 0.82 |

Second part, the compound after the results:

| IC50 [1] [nM] | Ki (Transporter) [nM] | Ki [2] [nM] | Structure (SMILES) |
| --- | --- | --- | --- |
| 309 | 52.1 | 30.2 | CNCC[C@H](c1cccs1)c1cccc2ccccc12 |
| 405 | 109 | 9.5 | CNCCC[C@@H](c1cccs1)c1cccc2ccccc12 |
| 466 | 7.9 | 39.7 | CNCCC[C@H](c1cccs1)c1cccc2ccccc12 |
| – | 13.8 | 31.9 | CNCC[C@H](c1cccs1)c1cccc2[nH]ccc12 |
| 230 | 139 | 12.1 | CNCC[C@@H](c1cccs1)c1cccc2ccccc12 |
| – | 102 | 166 | CNCC[C@@H](c1cccs1)c1cccc2[nH]ccc12 |

From ChEMBL document CHEMBL1139307, “1-Naphthyl and 4-indolyl arylalkylamines as selective monoamine reuptake inhibitors” (Bioorg Med Chem Lett, 2009)
